Bioassay records: PubChem BioAssay, The Scripps Research Institute Molecular Screening Center
LEDGF integ inh: blockers of LEDGF/p75-dependent integrase strand transfer – biochemical, TR-FRET, high throughput, primary screen. 370,000 compounds, 0.64% hits. inhibition, % at 3.7 µM. TR-FRET IN-LEDGF/p75 DNA integration, Eu/Cy5. HIV-1 integrase (with human LEDGF/p75);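 active means inhibition above the screen-wide mean plus 3 SD, cut at about 13% in these data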;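 further: signal is the Cy5 over europium emission ratio at 671 and 618 nm; 0% = plate median of compound wells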
TDP2 inh: human TDP2 enzyme inhibitors, primary screen, biochemical, epi absorbance, recombinant enzyme | 370,000 compounds, 0.34% hits | Tyrosyl-DNA phosphodiesterase 2 (Homo sapiens), O95551 | T5PNP hydrolysis, p-nitrophenol absorbance 415 nm | inhibition, % at 12.8 µM;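 active means inhibition above the mean of all tested compounds plus 3 SD, set per campaign, cut at about 25% in these data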;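 further: 0% = DMSO with enzyme and 100% = buffer with substrate but no TDP2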
Target sequence (O95551 whole entry, looked up): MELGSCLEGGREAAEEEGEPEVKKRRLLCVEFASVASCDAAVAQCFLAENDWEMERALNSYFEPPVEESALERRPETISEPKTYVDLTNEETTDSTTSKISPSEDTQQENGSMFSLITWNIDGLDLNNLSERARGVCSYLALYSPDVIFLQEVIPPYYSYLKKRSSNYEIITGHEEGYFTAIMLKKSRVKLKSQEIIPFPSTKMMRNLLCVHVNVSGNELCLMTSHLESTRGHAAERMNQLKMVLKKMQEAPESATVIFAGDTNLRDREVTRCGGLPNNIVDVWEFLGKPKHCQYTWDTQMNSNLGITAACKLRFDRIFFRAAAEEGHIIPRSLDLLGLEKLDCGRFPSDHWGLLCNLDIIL
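test system = human TDP2 enzyme | input = TDP2 enzyme at 120 nM final | medium = 50 mM Tris-HCl pH 7.5 with Mg2+, KCl, DTT, BSA | also added = T5PNP substrate, 5 mM | times = 2 h at 37 °C | technique = epi absorbance | benchmarks = high control without enzyme, low control DMSO plus TDP2 | replication = each compound tested once, singlicate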
UHRF1 binding: UHRF1 methylated DNA binding inhibitors, primary screen, counter-screen for MBD2 inhibitor project, biochemical, TR-FRET, human UHRF1, single concentration; E3 ubiquitin-protein ligase UHRF1 (Homo sapiens), Q96T88; inhibition, % at 4.4 µM; UHRF1 binding to methylated oligo; AID 687016, 2013; 370,000 compounds, 0.75% hits;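 further: UHRF1 SRA domain binding a hemimethylated CpG hairpin DNA probe; 0% = median of test compound wells and 100% = reference inhibitor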
MBD2 inh: inhibitors of MBD2 binding to methylated DNA, primary screen, biochemical, TR-FRET, DNA-binding domain, human; 370,000 compounds, 0.31% hits; Methyl-CpG-binding domain protein 2 (Homo sapiens), Q9UBB5; inhibition, % at 4.4 µM; MBD2 binding to methylated oligonucleotide; in the data active means inhibition above about 13%
UHRF1 ctr MBD2: UHRF1 methylated DNA binding inhibitors, counter-screen for MBD2 inhibitor project, biochemical, TR-FRET, human UHRF1; inhibition, % at 4.4 µM; shares compounds with MBD2 inh; UHRF1 binding to methylated oligonucleotide; 1,000 compounds, 25% hits;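 further: UHRF1 SRA domain binding a labeled hemimethylated CpG hairpin DNA; 0% = vehicle only and 100% = reference inhibitor with vehicle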
MBD2 DBD conf: inhibitors of MBD2 binding to methylated DNA, confirmation, biochemical, TR-FRET, DNA-binding domain, human | shares compounds with MBD2 inh | TR-FRET MBD2-DBD binding to methylated oligonucleotide | inhibition, % at 4.4 µM | 1,000 compounds, 26% hits; in the data active means inhibition above about 14%
Starred values were filed as active, the others as inactive. A selection: hits, their analogues and other compounds. The true share with any hit is near 1.6%. Unless noted, no stated cut-off is given here; in the data, active means inhibition above about 21%; inactive means the rest.

`Cc1ccc(Oc2nc(CN3CCOCC3)nc3sc4c(c23)CCC(C)C4)cc1` (configuration not stated) gave LEDGF integ inh 2.8, TDP2 inh 8.4, UHRF1 binding -0.9, MBD2 inh 13.7*, UHRF1 ctr MBD2 9.4 and MBD2 DBD conf 3.7.
For CCC[C@@H](/C=C/C(=O)OC(C)(C)C)Sc1ccccc1OC the results were LEDGF integ inh -5.2, TDP2 inh 5.2, UHRF1 binding -1.3 and MBD2 inh 1.6.
CCCCCC(=O)Nc1cc(S(=O)(=O)O)cc2cc(S(=O)(=O)O)cc(O)c12 was read as LEDGF integ inh 90.7*, TDP2 inh -1.8, UHRF1 binding 99.5*, MBD2 inh 97.1*, UHRF1 ctr MBD2 102.9* and MBD2 DBD conf 113.2*.
COc1ccc(-n2cc(COC(=O)NCCc3ccccc3)nn2)cc1 was read as LEDGF integ inh 1.8, TDP2 inh 6.8, UHRF1 binding 0.6 and MBD2 inh 1.2.
For CC(=O)Nc1ccccc1-c1ccc(C)o1 the results were LEDGF integ inh 1.3, TDP2 inh 8.0, UHRF1 binding -2.3, MBD2 inh 18.5*, UHRF1 ctr MBD2 7.7 and MBD2 DBD conf 2.4.
Screening CN(C)CCNC(=O)c1cccc2nc3cccc(F)c3nc12 returned LEDGF integ inh -2.7, TDP2 inh 2.1, UHRF1 binding 23.1*, MBD2 inh 35.1*, UHRF1 ctr MBD2 34.6* and MBD2 DBD conf 37.4*.
CC(C)(C)S(=O)(=O)N1C[C@@H]2CC(=O)C=C2[C@H]1CCO was read as LEDGF integ inh 4.1, TDP2 inh -9.5, UHRF1 binding 5.8 and MBD2 inh 2.3.
Screening O=C(COC(=O)CCCNC(=O)c1ccc(Cl)cc1)Nc1ccc(Br)cc1 returned LEDGF integ inh 2.5, TDP2 inh 5.5, UHRF1 binding 22.9*, MBD2 inh 13.3*, UHRF1 ctr MBD2 2.5 and MBD2 DBD conf 2.1.
`COC(=O)[C@]12C[C@H](CC(=O)N3CCCCC3)C(=O)N(Cc3ccc4c(c3)OCO4)C1=C[C@H](C(C)(C)C)O[C@@H]2C` gave LEDGF integ inh -3.5, TDP2 inh 5.2, UHRF1 binding 13.7 and MBD2 inh 4.1.
Screening COc1cc(OC)c2ccc(=O)oc2c1C(CCN1CCCC1)c1ccc2c(c1)OCO2 (configuration not stated) returned LEDGF integ inh 0.6, TDP2 inh 3.7, UHRF1 binding -0.5 and MBD2 inh -3.4.
For COc1ccc(OC)c(S(=O)(=O)N2CCCC(C(=O)Nc3c(C)n(C)n(-c4ccccc4)c3=O)C2)c1 (configuration not stated) the results were LEDGF integ inh 4.2, TDP2 inh 8.9, UHRF1 binding 2.0 and MBD2 inh 0.6.
For CC1(C)CC(=O)C2=C(C1)OC(N)=C(C#N)[C@@H]2c1ccccc1[N+](=O)[O-] the results were LEDGF integ inh 1.4, TDP2 inh 5.7, UHRF1 binding -2.1, MBD2 inh 17.6*, UHRF1 ctr MBD2 3.9 and MBD2 DBD conf 1.9.
Screening CCN=C1NC(c2cccc(Cl)c2)C(C(=O)OC)=C(C)N1Cc1ccccc1C(F)(F)F (configuration not stated) returned LEDGF integ inh -0.5, TDP2 inh -8.1, UHRF1 binding 1.5 and MBD2 inh 1.4.
Screening COc1cc(/C=C2/C(=O)N(c3cccc(Br)c3)N=C2C)cc(OC)c1O returned LEDGF integ inh 2.4, TDP2 inh 8.4, UHRF1 binding 14.2 and MBD2 inh 3.2.
`O=C(CCCC(=O)c1ccccc1)Nc1ccc(F)cc1` gave LEDGF integ inh 2.6, TDP2 inh 5.5, UHRF1 binding -3.4 and MBD2 inh -4.7.
`CC(C)C(NS(=O)(=O)c1cccc2nsnc12)C(=O)N1CCn2c1nc1ccccc12` (configuration not stated) gave LEDGF integ inh -2.2, TDP2 inh 6.2, UHRF1 binding -0.4, MBD2 inh 14.2*, UHRF1 ctr MBD2 2.4 and MBD2 DBD conf -0.3.
CCOc1ccc(CCN2C(=O)C(=O)N([C@@H](CC(C)C)CN3CCC[C@H]3CN3C(=O)C(=O)NC[C@@H]3CC(C)C)C[C@@H]2Cc2ccc(O)cc2)cc1 was read as LEDGF integ inh 2.2, TDP2 inh -8.3, UHRF1 binding 22.2*, MBD2 inh 15.6*, UHRF1 ctr MBD2 3.9 and MBD2 DBD conf 5.4.
Screening c1ccc2c(c1)c1c(c3ccccc32)CN2CCCC2C1 (configuration not stated) returned LEDGF integ inh 4.8, TDP2 inh -0.1, UHRF1 binding 26.3*, MBD2 inh 36.5*, UHRF1 ctr MBD2 33.8* and MBD2 DBD conf 49.0*.
For Cn1c(SCC(=O)c2c(N)n(C)c(=O)n(C)c2=O)nnc1-c1ccccc1F the results were LEDGF integ inh -0.2, TDP2 inh 1.8, UHRF1 binding 1.7, MBD2 inh 32.1*, UHRF1 ctr MBD2 -3.2 and MBD2 DBD conf 0.2.
`C=Cc1c(C)c2cc3[nH]c(cc4nc(cc5nc(cc1[nH]2)C(C)=C5CCC(=O)O)C(CCC(=O)O)=C4C)c(C)c3C=C` gave LEDGF integ inh 85.3*, TDP2 inh 12.8, UHRF1 binding 75.5*, MBD2 inh 47.4*, UHRF1 ctr MBD2 97.0* and MBD2 DBD conf 67.2*.
`O=C(NCc1ccccn1)c1c(-c2ccccc2)sc2ccccc12` gave LEDGF integ inh -2.7, TDP2 inh -5.3, UHRF1 binding 22.3*, MBD2 inh 16.0*, UHRF1 ctr MBD2 9.8 and MBD2 DBD conf 7.3.
`CN(C(=O)CC1C(=O)NCCN1C/C=C/c1ccccc1)C1CCOCC1` (configuration not stated) gave LEDGF integ inh 2.4, TDP2 inh -7.2, UHRF1 binding 3.0 and MBD2 inh 3.0.
For CCOc1ccccc1NC(=O)COC(=O)C1CCC1 the results were LEDGF integ inh 2.5, TDP2 inh -20.3, UHRF1 binding 1.0 and MBD2 inh -1.9.
Screening Cc1onc(-c2c(F)cccc2Cl)c1-c1ncc(-c2ccc(Cl)cc2)o1 returned LEDGF integ inh 1.0, TDP2 inh -5.9, UHRF1 binding 4.4 and MBD2 inh 1.9.
For COC(=O)[C@H](C)NC(=O)[C@H](CC(C)C)NC(=O)OC(C)(C)C the results were LEDGF integ inh -0.5, TDP2 inh 4.1, UHRF1 binding -1.9 and MBD2 inh 3.6.
Cc1ccc(S(=O)(=O)N2CCOCC2)cc1NC(=O)CSc1nc2ccccc2c(=O)n1Cc1ccccc1 was read as LEDGF integ inh -2.4, TDP2 inh -9.1, UHRF1 binding 4.8 and MBD2 inh -0.6.
`Cc1cc(NCCCCCCCNc2cc(C)nc3cc([N+](=O)[O-])ccc23)c2ccc([N+](=O)[O-])cc2n1` gave LEDGF integ inh 0.5, TDP2 inh -21.2, UHRF1 binding 30.3*, MBD2 inh 20.6*, UHRF1 ctr MBD2 38.0* and MBD2 DBD conf 49.3*.
